Source: ChEMBL document CHEMBL3526134, “Molecular mechanism of altered ezetimibe disposition in nonalcoholic steatohepatitis” (Drug Metab Dispos, 2012)
Activity calls are given as the source filed them. The calls are words filed in the database; no cut-off is given here.

Columns and labels:
[1] = Drug level in methionine and choline deficient fed Sprague-Dawley rat urine at 10 mg/kg, po after 120 mins by LC-MS/MS method; type: ADME, organism-based; parameters: dose 10 mg/kg, route oral; details: in vivo, 2 h
Method in brief: (§1)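 MCD-fed (8 weeks) male SD rats, urethane-anesthetized and cannulated, dosed EZE 10 mg/kg by gavage in 0.25% carboxymethylcellulose (n=3-5). Urine collected by bladder puncture 120 min post-dose; parent and total EZE (after β-glucuronidase, 50°C, 60 min) by LC-MS/MS, glucuronide calculated as their difference.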

[2] = test system: Plasma; experiment: Drug metabolism in methionine and choline deficient fed Sprague-Dawley rat plasma assessed as ezetimibe glucuronide formation at 10 mg/kg, po after 120 mins by LC-MS/MS method; type: ADME, organism-based; parameters: dose 10 mg/kg, route oral; details: in vivo, 2 h
Method in brief: (§2)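 Cannulated, urethane-anesthetized male SD rats after 8 weeks MCD diet given EZE 10 mg/kg orally in 0.25% carboxymethylcellulose (n=3-5). Plasma collected from 2 to 120 min post-dose; total EZE (after β-glucuronidase, 50°C 60 min) and parent EZE quantified by LC-MS/MS; glucuronide = total minus parent. Mean ± SEM.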

[3] = test system: Plasma; experiment: Drug level in methionine and choline deficient fed Sprague-Dawley rat plasma at 10 mg/kg, iv after 120 mins by LC-MS/MS method; type: ADME, organism-based; parameters: dose 10 mg/kg, route intravenous; details: in vivo, 2 h
Method in brief: (§3)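 MCD-diet (8 weeks) male SD rats under urethane, femoral artery/vein and bile duct cannulated; EZE 10 mg/kg i.v. bolus via femoral vein in ethanol/propylene glycol/PEG 400/water vehicle (n=3-5). Arterial plasma sampled from 2 to 120 min; 25 µL plasma analysed by LC-MS/MS with and without β-glucuronidase pre-hydrolysis; glucuronide calculated by difference. Mean ± SEM.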

[4] = Drug metabolism in methionine and choline deficient fed Sprague-Dawley rat urine assessed as ezetimibe glucuronide formation at 10 mg/kg, iv after 120 mins by LC-MS/MS method; type: ADME, organism-based; parameters: dose 10 mg/kg, route intravenous; details: in vivo, 2 h
Method in brief: (§4)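 After 8 weeks MCD diet, male SD rats under urethane received EZE 10 mg/kg i.v. through femoral vein cannula (ethanol/propylene glycol/PEG 400/water vehicle; n=3-5). Terminal urine taken by bladder puncture at 120 min; EZE and β-glucuronidase-hydrolysed total EZE measured by LC-MS/MS; glucuronide by difference.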

[5] = test system: Plasma; experiment: Drug metabolism in methionine and choline deficient fed Sprague-Dawley rat plasma assessed as ezetimibe glucuronide formation at 10 mg/kg, po after 40 mins by LC-MS/MS method; type: ADME, organism-based; parameters: dose 10 mg/kg, route oral; details: in vivo; method in brief: as §2
[6] = test system: Rattus norvegicus; experiment: Effect on total bile acid levels in Sprague-Dawley rat nonalcoholic steatohepatitis model at 10 mg/kg, iv after 120 mins by spectrophotometry; type: functional, organism-based; parameters: dose 10 mg/kg
[7] = Drug level in methionine and choline deficient fed Sprague-Dawley rat urine at 10 mg/kg, iv after 120 mins by LC-MS/MS method; type: ADME, organism-based; parameters: dose 10 mg/kg, route intravenous; details: in vivo, 2 h; method in brief: as §4
[8] = test system: Plasma; experiment: Drug level in methionine and choline deficient fed Sprague-Dawley rat plasma at 10 mg/kg, po after 40 mins by LC-MS/MS method; type: ADME, organism-based; parameters: dose 10 mg/kg, route oral; details: in vivo; method in brief: as §2
[9] = Drug level in methionine and choline deficient fed Sprague-Dawley rat bile at 10 mg/kg, iv after 30 to 90 mins by LC-MS/MS method; type: ADME, organism-based; parameters: dose 10 mg/kg, route intravenous; details: in vivo
Method in brief: (§5)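 Male SD rats (200-250 g) on MCD diet 8 weeks, urethane-anesthetized (1.2 g/kg i.p.), femoral vein/artery and bile duct cannulated, core temperature maintained. EZE 10 mg/kg i.v. via femoral vein in 10% ethanol/40% propylene glycol/30% PEG 400/20% water (n=3-5). Bile collected at 15-min intervals over 120 min; total EZE after β-glucuronidase (50°C, 60 min) and EZE by LC-MS/MS; glucuronide = total minus parent.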

[10] = Drug metabolism in methionine and choline deficient fed Sprague-Dawley rat bile assessed as ezetimibe glucuronide formation at 10 mg/kg, iv after 30 to 90 mins by LC-MS/MS method; type: ADME, organism-based; parameters: dose 10 mg/kg, route intravenous; details: in vivo; method in brief: as §5
[11] = Drug level in methionine and choline deficient fed Sprague-Dawley rat bile at 10 mg/kg, po after 120 mins by LC-MS/MS method; type: ADME, organism-based; parameters: dose 10 mg/kg, route oral; details: in vivo, 2 h
Method in brief: (§6)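 Male SD rats (200-250 g) fed MCD diet 8 weeks, urethane-anesthetized with femoral and bile duct cannulae. EZE 10 mg/kg by oral gavage in 0.25% carboxymethylcellulose (n=3-5). Bile taken at 15-min intervals to 120 min; samples ±β-glucuronidase hydrolysis (50°C, 60 min), hydroxychalcone internal standard, LC-MS/MS on C18 gradient; glucuronide derived as total minus unconjugated EZE.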

[12] = test system: Plasma; experiment: Drug level in methionine and choline deficient fed Sprague-Dawley rat plasma at 10 mg/kg, po after 120 mins by LC-MS/MS method; type: ADME, organism-based; parameters: dose 10 mg/kg, route oral; details: in vivo, 2 h; method in brief: as §2
[13] = test system: Plasma; experiment: Drug metabolism in methionine and choline deficient fed Sprague-Dawley rat plasma assessed as ezetimibe glucuronide formation at 10 mg/kg, iv after 40 mins by LC-MS/MS method; type: ADME, organism-based; parameters: dose 10 mg/kg, route intravenous; details: in vivo; method in brief: as §3
[14] = Drug metabolism in methionine and choline deficient fed Sprague-Dawley rat bile assessed as ezetimibe glucuronide formation at 10 mg/kg, po after 120 mins by LC-MS/MS method; type: ADME, organism-based; parameters: dose 10 mg/kg, route oral; details: in vivo, 2 h; method in brief: as §6
[15] = Drug metabolism in methionine and choline deficient fed Sprague-Dawley rat urine assessed as ezetimibe glucuronide formation at 10 mg/kg, po after 120 mins by LC-MS/MS method; type: ADME, organism-based; parameters: dose 10 mg/kg, route oral; details: in vivo, 2 h; method in brief: as §1
[16] = test system: Plasma; experiment: Drug level in methionine and choline deficient fed Sprague-Dawley rat plasma at 10 mg/kg, iv after 40 mins by LC-MS/MS method; type: ADME, organism-based; parameters: dose 10 mg/kg, route intravenous; details: in vivo; method in brief: as §3
[17] = test system: Rattus norvegicus; experiment: Effect on total bile acid levels in Sprague-Dawley rat nonalcoholic steatohepatitis model at 10 mg/kg, po after 120 mins by spectrophotometry; type: functional, organism-based; parameters: dose 10 mg/kg
[18] = test system: Plasma; experiment: Drug metabolism in methionine and choline deficient fed Sprague-Dawley rat plasma assessed as ezetimibe glucuronide formation at 10 mg/kg, iv after 120 mins by LC-MS/MS method; type: ADME, organism-based; parameters: dose 10 mg/kg, route intravenous; details: in vivo, 2 h; method in brief: as §3
[19] = Drug level in methionine and choline deficient fed Sprague-Dawley rat bile treated with ezetimibe at 10 mg/kg, iv after 30 to 90 mins by LC-MS/MS method; type: ADME, organism-based; parameters: dose 10 mg/kg, route intravenous; details: in vivo; method in brief: as §5
[20] = Drug level in methionine and choline deficient fed Sprague-Dawley rat urine treated with ezetimibe at 10 mg/kg, iv after 120 mins by LC-MS/MS method; type: ADME, organism-based; parameters: dose 10 mg/kg, route intravenous; details: in vivo, 2 h; method in brief: as §4

SMILES	Drug uptake [1]	Drug metabolism [2]	Drug uptake [3]	Drug metabolism [4]	Drug metabolism [5]	Activity [6]	Drug uptake [7]	Drug uptake [8]	Drug uptake [9]	Drug metabolism [10]	Drug uptake [11]	Drug uptake [12]	Drug metabolism [13]	Drug metabolism [14]	Drug metabolism [15]	Drug uptake [16]	Activity [17]	Drug metabolism [18]	Drug metabolism [19]	Drug metabolism [20]
O=C1[C@H](CC[C@H](O)c2ccc(F)cc2)[C@@H](c2ccc(O)cc2)N1c1ccc(F)cc1 [EZETIMIBE]	Active	metabolite_detected	Active	metabolite_detected	metabolite_detected	inactive	Active	Active	Not Active	metabolite_not_detected	Active	Active	metabolite_detected	metabolite_detected	metabolite_detected	Active	inactive	metabolite_detected	–	–
O=C(O)[C@H]1O[C@@H](Oc2ccc([C@@H]3[C@@H](CC[C@H](O)c4ccc(F)cc4)C(=O)N3c3ccc(F)cc3)cc2)[C@H](O)[C@@H](O)[C@@H]1O	–	–	–	–	–	–	–	–	–	–	–	–	–	–	–	–	–	–	metabolite_not_detected	metabolite_detected
